Reference: ChEMBL document CHEMBL4706641, “Novel Carboline Fungal Histone Deacetylase (HDAC) Inhibitors for Combinational Treatment of Azole-Resistant Candidiasis” (J Med Chem, 2021)
Values after ≈ are worked out from the molar mass of the structure shown. Active and inactive are the calls of the source. No cut-off for these calls is given here.

Legend:
Candida albicans [1] = experiment: Synergistic antifungal activity against Candida albicans 10061 incubated for 48 hrs in presence of fluconazole by microdilution assay; format: functional
How it was run: (§1)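 Checkerboard broth microdilution per CLSI M27-A3 (modified), clinical Candida isolates. Exponential cells in RPMI 1640 (MOPS-buffered) at 10³ cells/mL; fluconazole 0.25–64 μg/mL crossed with test compound 2–64 μg/mL (final). 48 h at 35 °C; OD630 read with background subtracted. MIC80 = 80% growth inhibition; FICI ≤0.5 synergy, >4 antagonism.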

Cryptococcus neoformans [2] = experiment: Synergistic antifungal activity against Cryptococcus neoformans assessed as potentiation of VRC antifungal activity by measuring VRC incubated for 48 hrs in presence of fluconazole by checkerboard microdilution assay; format: functional, organism-based
Candida albicans [3] = experiment: Synergistic antifungal activity against Candida albicans 0304103 at 8 ug/ml incubated for 48 hrs in presence of 32 ug/ml fluconazole by microdilution assay; format: functional, organism-based; settings: dose 8.0 µg/ml
Candida albicans [4] = experiment: Up-regulation of MDR1 mRNA expression in Candida albicans 0304103 at 32 ug/ml incubated for 24 hrs by RT-PCR analysis; format: functional; settings: dose 32.0 µg/ml
How it was run: (§2)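 Cells from a 1 × 10⁶ cells/mL starting suspension were split into DMSO control, FLC 32 μg/mL, test compound 32 μg/mL and combination (32 + 32 μg/mL) groups, then incubated 24 h at 35 °C in YEPD. Total RNA was extracted and reverse-transcribed. Real-time PCR ran 40 cycles (95 °C 5 s, 60 °C 34 s). Fold change was calculated by 2^−ΔΔCt against ACT1.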

Candida albicans [5] = experiment: Down regulation of ERG11 mRNA expression in Candida albicans 0304103 at 32 ug/ml incubated for 24 hrs in presence of 32 ug/ml fluconazole by RT-PCR analysis; format: functional; settings: dose 32.0 µg/ml
How it was run: (§3)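 C. albicans 0304103 (initial 1 × 10⁶ cells/mL) treated with DMSO, fluconazole 32 μg/mL, compound 32 μg/mL, or both in YEPD medium, 35 °C for 24 h. Total RNA extracted, reverse transcribed, real-time PCR for 40 cycles; fold change by 2^−ΔΔCt with ACT1 as internal control.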

Candida albicans [6] = experiment: Synergistic antifungal activity against Candida albicans 9884 incubated for 48 hrs in presence of fluconazole by microdilution assay; format: functional; how it was run: as §1
Cryptococcus neoformans [7] = experiment: Synergistic antifungal activity against Cryptococcus neoformans assessed as potentiation of ITC antifungal activity by measuring ITC incubated for 48 hrs in presence of fluconazole by checkerboard microdilution assay; format: functional, organism-based
Candida albicans [8] = experiment: Synergistic antifungal activity against azole-resistant Candida albicans assessed as potentiation of VRC antifungal activity by measuring VRC incubated for 48 hrs in presence of fluconazole by checkerboard microdilution assay; format: functional
Nakaseomyces glabratus = experiment: Synergistic antifungal activity against Candida glabrata assessed as potentiation of VRC antifungal activity by measuring VRC incubated for 48 hrs in presence of fluconazole by checkerboard microdilution assay; format: functional, organism-based
Candida albicans [9] = experiment: Synergistic antifungal activity against Candida albicans 10061 assessed as potentiation of fluconazole antifungal activity by measuring FICI incubated for 48 hrs in presence of fluconazole by checkerboard microdilution assay; format: functional
How it was run: (§4)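 Checkerboard broth microdilution per CLSI M27-A3 (modified), clinical Candida isolates. 48 h at 35 °C; OD630 read with background subtracted. MIC80 = 80% growth inhibition; FICI ≤0.5 synergy, >4 antagonism.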

Candida albicans [10] = experiment: Down regulation of CDR2 mRNA expression in Candida albicans 0304103 at 32 ug/ml incubated for 24 hrs in presence of 32 ug/ml fluconazole by RT-PCR analysis; format: functional; settings: dose 32.0 µg/ml; how it was run: as §3
[Candida] auris = Synergistic antifungal activity against Candida auris assessed as potentiation of ITC antifungal activity by measuring ITC incubated for 48 hrs in presence of fluconazole by checkerboard microdilution assay; format: functional, organism-based; settings: Candidozyma auris
Candida albicans [11] = experiment: Synergistic antifungal activity against azole-resistant Candida albicans assessed as potentiation of ITC antifungal activity by measuring ITC incubated for 48 hrs in presence of fluconazole by checkerboard microdilution assay; format: functional
Candida albicans [12] = experiment: Antifungal activity against Candida albicans 9884 incubated for 48 hrs by microdilution assay; format: functional; how it was run: as §1
Candida albicans [13] = experiment: Synergistic antifungal activity against Candida albicans 9884 assessed as potentiation of fluconazole antifungal activity by measuring FICI incubated for 48 hrs in presence of fluconazole by checkerboard microdilution assay; format: functional; how it was run: as §4
Candida albicans [14] = experiment: Synergistic antifungal activity against Candida albicans 9172 assessed as fluconazole MIC incubated for 48 hrs in presence of fluconazole by microdilution assay (reference value: fluconazole alone MIC = >[…] ug/ml); format: functional
Candida albicans [15] = experiment: Antifungal activity against Candida albicans 0304103 infected in ICR mouse model of candidiasis assessed as reduction in fungal invasion by measuring clusters of fungal infiltration in renal pelvis at 10 mg/kg, ip dosed 24 hrs post infection and measured after 5 days by H and E staining based microscopical analysis; format: functional, organism-based; settings: time 5.0 day
How it was run: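 Two ICR mice per group, infected and treated as in the kidney burden model (IV 5 × 10⁵ C. albicans 0304103; IP compound 10 mg/kg, fluconazole 1 mg/kg, or combination, 5 days). Kidneys fixed in 4% paraformaldehyde, paraffin-embedded, 4 μm sections, H&E stained, examined at 40× and 200×.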

Candida albicans [16] = experiment: Antifungal activity against Candida albicans 10061 incubated for 48 hrs by microdilution assay; format: functional; how it was run: as §1
Candida albicans [17] = experiment: Up-regulation of MDR1 mRNA expression in Candida albicans 0304103 at 32 ug/ml incubated for 24 hrs in presence of 32 ug/ml fluconazole by RT-PCR analysis; format: functional; settings: dose 32.0 µg/ml; how it was run: as §2
Candida albicans [18] = experiment: Up-regulation of CDR2 mRNA expression in Candida albicans 0304103 at 32 ug/ml incubated for 24 hrs by RT-PCR analysis; format: functional; settings: dose 32.0 µg/ml; how it was run: as §3
Candida albicans [19] = experiment: Synergistic antifungal activity against Candida albicans 9884 assessed as fluconazole MIC incubated for 48 hrs in presence of fluconazole by microdilution assay (reference value: fluconazole alone MIC = >[…] ug/ml); format: functional
Pichia kudriavzevii = experiment: Antifungal activity against Candida krusei 10153 incubated for 48 hrs by microdilution assay; format: functional; how it was run: as §1
Candida albicans [20] = experiment: Inhibition of biofilm formation in Candida albicans 0304103 at 0.12 to 64 ug/ml incubated for 24 hrs by XTT reduction assay; format: functional, organism-based; settings: dose 0.12-64 µg/ml
How it was run: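 C. albicans 0304103 at 1.0 × 10⁶ CFU/mL in RPMI 1640 allowed to adhere 90 min at 37 °C, washed with PBS, then fresh medium with fluconazole 2–32 μg/mL and/or compound 0.12–64 μg/mL added; 24 h at 37 °C. Biofilm metabolic activity by XTT reduction, OD490. Three independent experiments.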

[21] = Toxicity in HUVEC in presence of fluconazole; format: cell-based; settings: human, HUVEC cells
Candida albicans [22] = experiment: Synergistic antifungal activity against Candida albicans 4108 assessed as fluconazole MIC incubated for 48 hrs in presence of fluconazole by microdilution assay (reference value: fluconazole alone MIC = >[…] ug/ml); format: functional

SMILES: O=C(Cc1ccc(OCCCn2c3c(c4cccc(Cl)c42)CCNC3)cc1)NO
- MIC80 (Candida albicans [1]): 2 µg/mL
- Activity (Cryptococcus neoformans [2]): inactive
- Activity (Candida albicans [3]): inactive
- Activity (Candida albicans [4]): Active
- Activity (Candida albicans [5]): Active
- MIC80 (Candida albicans [6]): 2 µg/mL
- Activity (Cryptococcus neoformans [7]): inactive
- fractional inhibitory concentration index (FICI) (Candida albicans [8]): 0.035
- Activity (Nakaseomyces glabratus): Active
- fractional inhibitory concentration index (FICI) (Candida albicans [9]): 0.062
- Activity (Candida albicans [10]): Active
- Activity ([Candida] auris): Active
- fractional inhibitory concentration index (FICI) (Candida albicans [11]): 0.035
- MIC80 (Candida albicans [12]): 64 µg/mL (≈ 155 µM)
- fractional inhibitory concentration index (FICI) (Candida albicans [13]): 0.039
- MIC80 (Candida albicans [14]): 0.5 µg/mL
- Activity (Candida albicans [15]): inactive
- MIC80 (Candida albicans [16]): > 64 µg/mL
- fold change (FC) (Candida albicans [17]): 8
- Activity (Candida albicans [18]): Active
- MIC80 (Candida albicans [19]): 0.5 µg/mL
- MIC80 (Pichia kudriavzevii): 64 µg/mL (≈ 155 µM)
- inhibition (Candida albicans [20]): inactive
- IC50 [21]: 12.2 µM
- MIC80 (Candida albicans [22]): 0.25 µg/mL
